Source: ChEMBL document CHEMBL3769385 (J Med Chem, 2016)

Tests used:
[1] = molecular target: T1, 5-hydroxytryptamine receptor 2C (Homo sapiens) (UniProt P28335); assay: Agonist activity at recombinant human 5HT2C-INI receptor expressed in Flp-In-293 cells assessed as calcium flux by FLIPR assay relative to 5-HT; format: functional, cell-based
T1 sequence (whole entry): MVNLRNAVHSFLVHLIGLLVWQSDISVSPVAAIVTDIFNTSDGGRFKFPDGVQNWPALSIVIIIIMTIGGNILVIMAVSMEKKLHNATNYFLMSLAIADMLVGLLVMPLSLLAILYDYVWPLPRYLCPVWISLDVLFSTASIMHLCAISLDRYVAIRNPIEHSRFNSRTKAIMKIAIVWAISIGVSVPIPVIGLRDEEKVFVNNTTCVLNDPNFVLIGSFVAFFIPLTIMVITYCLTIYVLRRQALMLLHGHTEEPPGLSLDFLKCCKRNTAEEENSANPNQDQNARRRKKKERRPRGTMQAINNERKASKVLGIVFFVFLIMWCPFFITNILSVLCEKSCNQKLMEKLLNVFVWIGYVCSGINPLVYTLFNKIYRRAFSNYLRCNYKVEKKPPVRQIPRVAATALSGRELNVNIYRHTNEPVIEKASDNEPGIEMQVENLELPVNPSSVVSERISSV

[2] = molecular target: T2, 5-hydroxytryptamine receptor 2B (Homo sapiens, UniProt P41595); assay: Agonist activity at recombinant human 5HT2B receptor expressed in Flp-In-293 cells assessed as calcium flux by FLIPR assay relative to 5-HT; format: functional, cell-based
[3] = molecular target: T2, 5-hydroxytryptamine receptor 2B
[4] = molecular target: T3, 5-hydroxytryptamine receptor 2A (Homo sapiens, UniProt P28223)
[5] = molecular target: T4, 5-hydroxytryptamine receptor 2C (Homo sapiens, UniProt P28335); assay: Agonist activity at recombinant human 5HT2C-INI receptor expressed in Flp-In-293 cells assessed as calcium flux by FLIPR assay; format: functional, cell-based
T4 sequence (P28335 whole entry): T1 sequence (whole entry)

[6] = molecular target: T3, 5-hydroxytryptamine receptor 2A; assay: Agonist activity at human 5HT2A receptor expressed in Flp-In-293 cells assessed as calcium flux by FLIPR assay relative to 5-HT; format: functional, cell-based
[7] = molecular target: Serotonin 2 receptors; 5-HT2a & 5-HT2c (Homo sapiens) (UniProt P28223+P28335); assay: Selectivity ratio of EC50 for recombinant human 5HT2A receptor to EC50 for recombinant human 5HT2C-INI receptor
Homo sapiens = species on record: Homo sapiens; assay: Selectivity ratio of EC50 for recombinant human 5HT2B receptor to EC50 for recombinant human 5HT2C-INI receptor
Method in brief: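 Calcium flux measured by FLIPR in Flp-In-293 cells stably expressing human 5-HT2B or 5-HT2C-INI receptors.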

T2 sequence (P41595 whole entry): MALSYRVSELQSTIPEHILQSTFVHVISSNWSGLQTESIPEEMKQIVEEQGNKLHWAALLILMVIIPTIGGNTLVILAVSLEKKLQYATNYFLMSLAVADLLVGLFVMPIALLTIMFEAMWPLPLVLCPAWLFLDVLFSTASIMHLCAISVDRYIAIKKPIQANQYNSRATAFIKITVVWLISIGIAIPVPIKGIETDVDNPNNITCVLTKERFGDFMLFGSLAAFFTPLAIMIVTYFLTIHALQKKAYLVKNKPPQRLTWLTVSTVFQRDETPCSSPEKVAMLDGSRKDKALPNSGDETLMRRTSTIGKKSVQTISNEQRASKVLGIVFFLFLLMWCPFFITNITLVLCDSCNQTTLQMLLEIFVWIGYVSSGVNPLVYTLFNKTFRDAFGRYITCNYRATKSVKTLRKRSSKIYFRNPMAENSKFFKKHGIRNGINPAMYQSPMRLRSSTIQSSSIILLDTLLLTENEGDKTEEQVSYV
T3 sequence (P28223 whole entry): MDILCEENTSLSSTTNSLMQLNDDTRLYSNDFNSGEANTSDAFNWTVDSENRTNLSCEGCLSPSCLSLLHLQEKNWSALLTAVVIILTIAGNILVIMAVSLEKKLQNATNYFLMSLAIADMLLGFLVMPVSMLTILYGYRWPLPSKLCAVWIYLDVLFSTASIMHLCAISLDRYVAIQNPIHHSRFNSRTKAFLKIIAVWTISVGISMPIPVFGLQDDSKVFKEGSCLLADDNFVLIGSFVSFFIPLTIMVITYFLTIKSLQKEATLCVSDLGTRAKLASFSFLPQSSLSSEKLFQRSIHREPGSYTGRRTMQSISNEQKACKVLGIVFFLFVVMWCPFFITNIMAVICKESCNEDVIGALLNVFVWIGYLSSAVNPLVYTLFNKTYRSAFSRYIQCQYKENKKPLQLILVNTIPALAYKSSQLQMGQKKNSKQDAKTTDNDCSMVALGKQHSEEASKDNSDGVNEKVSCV
Chain of Serotonin 2 receptors; 5-HT2a & 5-HT2c (Homo sapiens) (P28223 whole entry, looked up, one chain of several): as the sequence (P28223 whole entry) above

`COc1cc(F)c(F)cc1C1CC1CN` (single isomer, unassigned; (-)) [listing 1 of 2 here] gave an Emax [1] of 104% and an Emax [2] of 59%.

`C=CCOc1ccc(F)c(F)c1C1CC1CN` (single isomer, unassigned; (-)) gave an Emax [1] of 89% and an Emax [2] of 26%.

`COc1ccc(F)c(F)c1C1CC1CN` (single isomer, unassigned; (+)) [listing 1 of 2 here] gave an EC50 [3] of 209 nM, an EC50 [4] of 437 nM and an EC50 ([5]; read-out: EC50) of 9.5 nM.

For `NCC1CC1c1cc(Cl)c(F)cc1OCCF` (stereo in doubt; (-)-21c), the Emax [1] was 70% and the Emax [2] was 26%.

With `C=CCOc1cc(F)c(Cl)cc1C1CC1CN` (single isomer, unassigned; (-)) the Emax [1] was 77% and the Emax [2] was 22%.

`C=CCOc1cc(Cl)c(Cl)cc1C1CC1CN` (single isomer, unassigned; (+)) was tested, and the Emax [1] was 88%.

Compound `C=CCOc1ccc(Cl)c(F)c1C1CC1CN` (single isomer, unassigned; (+)) has an Emax [1] of 90%.

`COc1cc(Cl)c(Cl)cc1C1CC1CN` (stereo in doubt; (-)-20e) was tested, and the Emax [1] was 89% and the Emax [6] was 75%.

`NCC1CC1c1c(OCCF)ccc(Cl)c1F` (single isomer, unassigned; (-)) gave an Emax [1] of 80%.

`COc1ccc(Cl)c(F)c1C1CC1CN` (single isomer, unassigned; (+)) [listing 1 of 2 here] showed an EC50 [3] of 354 nM, an EC50 [4] of 212 nM and an EC50 ([5]; read-out: EC50) of 13 nM.

Compound `NCC1CC1c1c(OCCF)ccc(F)c1Cl` (single isomer, unassigned; (+)) has an Emax [1] of 86%.

Compound `COc1cc(F)c(Cl)cc1C1CC1CN` (stereo in doubt; (-)-20c) [listing 1 of 2 here] has an EC50 [3] of 329 nM, an EC50 [4] of 235 nM and an EC50 ([5]; read-out: EC50) of 16 nM.

Compound `NCC1CC1c1cc(Cl)c(Cl)cc1OCCF` (single isomer, unassigned; (+)) has an Emax [1] of 87%.

With `NCC1CC1c1cc(F)c(F)cc1OCCF` (single isomer, unassigned; (+)) the Emax [1] was 95%.

Work on `COc1cc(F)c(Cl)cc1C1CC1CN` (single isomer, unassigned; (+)) [listing 1 of 2 here] yielded an Emax [1] of 97%, an Emax [2] of 59% and an Emax [6] of 93%.

Compound `C=CCOc1cc(F)c(Cl)cc1C1CC1CN` (single isomer, unassigned; (+)) [listing 1 of 2 here] has an Emax [1] of 87% and an Emax [2] of 34%.

With `NCC1CC1c1cc(Cl)c(Cl)cc1OCCF` (single isomer, unassigned; (-)) the Emax [1] was 75%.

For `NCC1CC1c1cc(Cl)c(F)cc1OCCF` (single isomer, unassigned; (+)), the Emax [1] was 87% and the Emax [2] was 39%.

`COc1ccc(F)c(F)c1C1CC1CN` (stereo in doubt; (-)-20b) was tested, and the Emax [1] was 108%, the Emax [2] was 62% and the Emax [6] was 72%.

`COc1cc(F)c(Cl)cc1C1CC1CN` (single isomer, unassigned; (+)) [listing 2 of 2 here] showed an EC50 [3] of 25 nM, an EC50 [4] of 81 nM and an EC50 ([5]; read-out: EC50) of 7.6 nM. It also gave an EC50 ([5]; read-out: pEC50 (converted)) of 7.76 nM.

`NCC1CC1c1c(OCCF)ccc(F)c1Cl` (stereo in doubt; (-)-21g) was tested, and the Emax [1] was 80%.

Work on `C=CCOc1cc(Cl)c(Cl)cc1C1CC1CN` (stereo in doubt; (-)-22e) yielded an Emax [1] of 84%.

Work on `COc1cc(F)c(F)cc1C1CC1CN` (single isomer, unassigned; (+)) yielded an Emax [1] of 108% and an Emax [2] of 69%.

With `COc1ccc(F)c(F)c1C1CC1CN` (single isomer, unassigned; (+)) [listing 2 of 2 here] the Emax [1] was 108%, the Emax [2] was 64% and the Emax [6] was 79%.

For `NCC1CC1c1c(OCCF)ccc(Cl)c1Cl` (single isomer, unassigned; (+)), the Emax [1] was 90%.

`COc1ccc(F)c(Cl)c1C1CC1CN` (single isomer, unassigned; (-)) gave an Emax [1] of 96% and an Emax [6] of 72%.

`NCC1CC1c1c(OCCF)ccc(F)c1F` (single isomer, unassigned; (+)) gave an Emax [1] of 96%.

Work on `C=CCOc1ccc(Cl)c(Cl)c1C1CC1CN` (stereo in doubt; (-)-22f) yielded an Emax [1] of 93%.

Work on `NCC1CC1c1c(OCCF)ccc(Cl)c1F` (stereo in doubt; (+)-21d) yielded an Emax [1] of 86%.

With `COc1ccc(Cl)c(Cl)c1C1CC1CN` (stereo in doubt; (+)-20f) the Emax [1] was 98%, the Emax [2] was 26% and the Emax [6] was 78%.

`COc1cc(Cl)c(Cl)cc1C1CC1CN` (single isomer, unassigned; (+)) showed an Emax [1] of 95% and an Emax [6] of 85%.

Compound `C=CCOc1ccc(F)c(Cl)c1C1CC1CN` (single isomer, unassigned; (-)) [listing 1 of 2 here] has an Emax [1] of 89%.

Work on `NCC1CC1c1c(OCCF)ccc(F)c1F` (single isomer, unassigned; (-)) yielded an Emax [1] of 78%.

For `C=CCOc1ccc(F)c(Cl)c1C1CC1CN` (single isomer, unassigned; (+)) [listing 1 of 2 here], the EC50 ([5]; read-out: pEC50 (converted)) was 97.7 nM.

`C=CCOc1ccc(F)c(Cl)c1C1CC1CN` (single isomer, unassigned; (-)) [listing 2 of 2 here] gave an EC50 ([5]; read-out: EC50) of 104 nM.

With `COc1ccc(Cl)c(F)c1C1CC1CN` (single isomer, unassigned; (+)) [listing 2 of 2 here] the Emax [1] was 92%, the Emax [2] was 52% and the Emax [6] was 85%.

In the case of `COc1ccc(Cl)c(Cl)c1C1CC1CN` (single isomer, unassigned; (-)), the Emax [1] is reported as 104%, the Ratio EC50 [7] is reported as 40 and the Emax [2] is reported as 53%. The Emax [6] was 88% and the Ratio EC50 (Homo sapiens) was 31.

Compound `COc1cc(F)c(Cl)cc1C1CC1CN` (stereo in doubt; (-)-20c) [listing 2 of 2 here] has an Emax [1] of 98%, an Emax [2] of 44% and an Emax [6] of 88%.

`COc1ccc(Cl)c(F)c1C1CC1CN` (single isomer, unassigned; (-)) was tested, and the Emax [1] was 93%, the Emax [2] was 64% and the Emax [6] was 86%.

`NCC1CC1c1c(OCCF)ccc(Cl)c1Cl` (single isomer, unassigned; (-)) showed an Emax [1] of 85%.

`C=CCOc1ccc(F)c(F)c1C1CC1CN` (single isomer, unassigned; (+)) was tested, and the Emax [1] was 100% and the Emax [2] was 35%.

In the case of `COc1cc(F)c(F)cc1C1CC1CN` (single isomer, unassigned; (-)) [listing 2 of 2 here], the EC50 [4] is reported as 511 nM.

With `COc1ccc(F)c(Cl)c1C1CC1CN` (stereo in doubt; (+)-20g) the Emax [1] was 89% and the Emax [6] was 77%.

`C=CCOc1ccc(Cl)c(F)c1C1CC1CN` (stereo in doubt; (-)-22d) was tested, and the Emax [1] was 87%.

`C=CCOc1ccc(F)c(Cl)c1C1CC1CN` (single isomer, unassigned; (+)) [listing 2 of 2 here] gave an Emax [1] of 92%.

Compound `C=CCOc1cc(F)c(Cl)cc1C1CC1CN` (single isomer, unassigned; (+)) [listing 2 of 2 here] has an EC50 [3] of 1000 nM.

With `NCC1CC1c1cc(F)c(F)cc1OCCF` (single isomer, unassigned; (-)) the Emax [1] was 73%.

Compound `C=CCOc1ccc(Cl)c(Cl)c1C1CC1CN` (single isomer, unassigned; (+)) has an Emax [1] of 70%.
